A value given as a limit tells only on which side of the number the result lay.

As usually defined, the IC50 is the concentration needed to halve the response being measured.

The target in experiment [1] is T1, Polyunsaturated fatty acid 5-lipoxygenase (Homo sapiens) (UniProt P09917).
T1 sequence (whole entry): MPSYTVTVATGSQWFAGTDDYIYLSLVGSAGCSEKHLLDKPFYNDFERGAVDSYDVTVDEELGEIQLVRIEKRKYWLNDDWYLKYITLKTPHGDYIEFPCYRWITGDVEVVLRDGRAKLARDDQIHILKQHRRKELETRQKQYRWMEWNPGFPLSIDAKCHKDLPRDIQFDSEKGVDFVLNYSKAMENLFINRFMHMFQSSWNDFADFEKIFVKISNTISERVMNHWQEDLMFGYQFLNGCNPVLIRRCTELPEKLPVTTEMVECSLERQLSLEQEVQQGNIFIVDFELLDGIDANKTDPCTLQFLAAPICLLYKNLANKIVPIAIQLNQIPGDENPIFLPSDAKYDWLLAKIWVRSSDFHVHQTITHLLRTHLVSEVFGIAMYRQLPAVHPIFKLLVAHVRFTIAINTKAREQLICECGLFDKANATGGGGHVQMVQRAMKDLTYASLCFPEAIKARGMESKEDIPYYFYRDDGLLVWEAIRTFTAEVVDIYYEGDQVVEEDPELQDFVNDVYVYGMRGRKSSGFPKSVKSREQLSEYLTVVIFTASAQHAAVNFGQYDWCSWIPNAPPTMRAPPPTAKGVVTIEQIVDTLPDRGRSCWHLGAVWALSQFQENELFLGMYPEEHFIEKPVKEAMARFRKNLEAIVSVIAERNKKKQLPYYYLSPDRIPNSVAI
Put plainly: Inhibition of 5-LO in human PMNL using arachidonic acid as substrate assessed as residual activity at 10 uM preincubated for 15 mins. In short, it runs like this: (§1)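 PMNL were isolated from buffy coats by dextran sedimentation, Nycoprep centrifugation and hypotonic lysis of erythrocytes, then resuspended in PBS pH 7.4 with 1 mg/mL glucose and 1 mM CaCl₂. Cells were pre-incubated with compound for 15 min at 37 °C, then stimulated with A23187 plus AA for 10 min at 37 °C. 15-LO comes from eosinophils and 12-LO from adhering platelets in the preparation. After methanol/HCl stop and PGB₁ addition, metabolites were extracted and quantified by HPLC. Mean ± S.E.M., n = 3–4.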

Experiment [2] addresses T2, Polyunsaturated fatty acid lipoxygenase ALOX15 (Homo sapiens) (UniProt P16050).
T2 sequence (whole entry): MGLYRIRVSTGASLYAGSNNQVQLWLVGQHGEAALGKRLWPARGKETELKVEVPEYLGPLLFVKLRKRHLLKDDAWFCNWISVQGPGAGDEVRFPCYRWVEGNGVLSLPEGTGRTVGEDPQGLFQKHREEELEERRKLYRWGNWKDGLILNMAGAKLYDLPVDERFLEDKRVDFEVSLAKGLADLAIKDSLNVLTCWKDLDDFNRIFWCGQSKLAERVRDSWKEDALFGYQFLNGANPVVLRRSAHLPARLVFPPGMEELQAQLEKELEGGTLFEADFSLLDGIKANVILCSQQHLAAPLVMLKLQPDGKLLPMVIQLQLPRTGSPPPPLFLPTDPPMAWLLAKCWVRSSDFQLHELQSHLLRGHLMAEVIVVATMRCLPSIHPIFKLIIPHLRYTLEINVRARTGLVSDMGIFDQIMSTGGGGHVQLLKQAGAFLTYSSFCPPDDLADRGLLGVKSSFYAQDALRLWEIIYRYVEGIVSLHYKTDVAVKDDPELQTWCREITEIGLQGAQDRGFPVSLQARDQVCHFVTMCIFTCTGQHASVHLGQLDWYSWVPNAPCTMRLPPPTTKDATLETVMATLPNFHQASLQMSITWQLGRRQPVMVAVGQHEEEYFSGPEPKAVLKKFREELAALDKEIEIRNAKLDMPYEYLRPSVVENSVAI
The experiment is described as follows: Inhibition of 15-LO in human PMNL using arachidonic acid as substrate assessed as residual activity at 10 uM preincubated for 15 mins. In short, it runs like this: as §1

Experiment [3] concerns the target T1, Polyunsaturated fatty acid 5-lipoxygenase (Homo sapiens). Put plainly: Inhibition of human recombinant 5-LO expressed in Escherichia coli BL21 using arachidonic acid as substrate assessed as residual activity at 10 uM after 10 mins.
The target in experiment [4] is T3, Polyunsaturated fatty acid lipoxygenase ALOX12 (Homo sapiens) (UniProt P18054).
T3 sequence (whole entry): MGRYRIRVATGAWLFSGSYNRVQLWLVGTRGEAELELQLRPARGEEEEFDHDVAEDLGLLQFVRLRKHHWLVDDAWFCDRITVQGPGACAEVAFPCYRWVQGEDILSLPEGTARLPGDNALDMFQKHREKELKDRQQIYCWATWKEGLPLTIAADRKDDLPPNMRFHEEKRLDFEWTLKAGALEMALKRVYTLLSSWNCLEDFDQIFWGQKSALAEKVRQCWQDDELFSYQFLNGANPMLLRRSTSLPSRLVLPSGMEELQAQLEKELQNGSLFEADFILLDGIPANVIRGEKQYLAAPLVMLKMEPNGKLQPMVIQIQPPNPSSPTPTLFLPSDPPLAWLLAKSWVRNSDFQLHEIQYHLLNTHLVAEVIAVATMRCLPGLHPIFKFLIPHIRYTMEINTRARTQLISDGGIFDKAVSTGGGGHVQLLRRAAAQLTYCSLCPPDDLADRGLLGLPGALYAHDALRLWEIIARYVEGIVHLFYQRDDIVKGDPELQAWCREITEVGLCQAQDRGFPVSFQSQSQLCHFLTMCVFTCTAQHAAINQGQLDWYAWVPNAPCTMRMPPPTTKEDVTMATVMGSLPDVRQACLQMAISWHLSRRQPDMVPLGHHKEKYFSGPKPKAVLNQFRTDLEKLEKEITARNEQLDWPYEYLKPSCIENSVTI
The experiment is described as follows: Inhibition of 12-LO in human PMNL using arachidonic acid as substrate assessed as residual activity at 10 uM preincubated for 15 mins. The procedure, abridged:
as §1

Experiment [5] addresses T4, Polyunsaturated fatty acid 5-lipoxygenase (Homo sapiens, UniProt P09917).
T4 sequence (P09917 whole entry): T1 sequence (whole entry)
Put plainly: Inhibition of human recombinant 5-LO expressed in Escherichia coli BL21 using arachidonic acid as substrate after 10 mins. In short, it runs like this:
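Purified 5-LO was diluted in PBS/EDTA and pre-incubated with compound for 5–10 min at 4 °C, then pre-warmed for 30 s at 37 °C. The reaction was started with 2 mM CaCl₂ plus AA, run 10 min at 37 °C and stopped with ice-cold methanol. Products were analysed by HPLC.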

The target in experiment [6] is T4, Polyunsaturated fatty acid 5-lipoxygenase. Put plainly: Inhibition of 5-LO in human PMNL using arachidonic acid as substrate preincubated for 15 mins. The procedure, abridged:
as §1

Experiment [7] addresses T5, Polyunsaturated fatty acid lipoxygenase ALOX12 (Homo sapiens, UniProt P18054).
T5 sequence (P18054 whole entry): T3 sequence (whole entry)
The experiment is described as follows: Inhibition of 12-LO in human PMNL using arachidonic acid preincubated for 15 mins. The procedure, abridged:
as §1

Experiment [8] has as its target T6, Polyunsaturated fatty acid lipoxygenase ALOX15 (Homo sapiens, UniProt P16050).
T6 sequence (P16050 whole entry): T2 sequence (whole entry)
The experiment is described as follows: Inhibition of 15-LO in human PMNL using arachidonic acid as substrate preincubated for 15 mins. The procedure, abridged: as §1

Turning to `COC1=CC(=O)C(O)=C(Cc2ccccc2)C1=O`, the Activity in experiment [1] stood at 103%; in experiment [2], 96.4%; in experiment [3] it was 110%; in experiment [4], 84%. The IC50 in experiment [5] and in experiment [6] was above 10 µM throughout.
On to `Oc1ccc(-c2cccc3c2Sc2ccccc2S3)c(O)c1`, for which the Activity came to 10.5% in experiment [1], 58.3% in experiment [2], 15.4% in experiment [3] and 91.4% in experiment [4]. Further, the IC50 in experiment [7] was above 10 µM; in experiment [5], 3.2 µM; in experiment [6], 2.1 µM; in experiment [8] it was above 10 µM.
As to `O=C1C=C(Cc2ccccc2)C(=O)C=C1O`, the Activity in experiment [1] is 93.3%; in experiment [2], 132%; in experiment [3], 74.3%; in experiment [4] it was 95.4%. The IC50 in experiment [5] and in experiment [6] was above 10 µM throughout.
For `Oc1ccc(Cc2ccccc2)c(O)c1`, the Activity in experiment [1] turned out to be 60%; in experiment [2], 116%; in experiment [3] it was 47.6%; in experiment [4], 77%. The IC50 in experiment [5] was 9.4 µM; in experiment [6], above 10 µM.
In the case of `COC1=CC(=O)C(Oc2ccc3ccccc3c2)=CC1=O`, the Activity in experiment [1] was 21.2%; in experiment [2] it was 47.9%; in experiment [3], 7.1%; in experiment [4] it was 73.1%. Further, the results for the IC50 in experiment [5] and in experiment [6] were 0.28 µM and 6.7 µM, respectively.
For the compound `O=C1C=C(Cc2ccc3cc(C(=O)O)ccc3c2)C(=O)C=C1O`, the Activity in experiment [1] came out at 74%; in experiment [2] it was 80.9%; in experiment [3], 45.2%; in experiment [4] it was 81.1%. For the same compound, the IC50 in experiment [5] is 9 µM; in experiment [6] it was above 10 µM.
For `O=[N+]([O-])c1cccc(-c2ccc(O)cc2O)c1`, the Activity in experiment [1] was found to be 64.1%; in experiment [2], 108%; in experiment [3], 84.3%; in experiment [4], 90.1%. Moreover, the IC50 in experiment [5] and in experiment [6] was above 10 µM each time.
Take `Oc1ccc(-c2csc3ccccc23)c(O)c1`: the Activity was determined as 92.8% in experiment [1], 115% in experiment [2], 100% in experiment [3] and 115% in experiment [4]. The IC50 in experiment [5] and in experiment [6] was above 10 µM each time.
With `O=C1C=C(c2cccc([N+](=O)[O-])c2)C(=O)C=C1O`, the Activity in experiment [1] stood at 61.3%; in experiment [2] it was 116%; in experiment [3], 8%; in experiment [4], 60.9%. In addition, the IC50 is 4.6 µM in experiment [5] and above 10 µM in experiment [6].
For the compound `Oc1ccc(-c2ccccc2)c(O)c1`, the Activity in experiment [1] came out at 22.7%; in experiment [2], 106%; in experiment [3], 9.4%; in experiment [4] it was 72.3%. In addition, the IC50 was above 10 µM in experiment [7], 2.8 µM in experiment [5], 4.2 µM in experiment [6] and above 10 µM in experiment [8].
Turning to `CCCCCCC1=CC(=O)C(O)=CC1=O`, the Activity in experiment [1] was found to be 15.9%; in experiment [2], 185%; in experiment [3], 14.2%; in experiment [4], 89.8%. The IC50 was above 10 µM in experiment [7], 1.4 µM in experiment [5], 3 µM in experiment [6] and above 10 µM in experiment [8].
`Oc1ccc(Cc2ccc3ccccc3c2)c(O)c1`: the Activity in experiment [1] was 8.9%; in experiment [2], 191%; in experiment [3], 37.2%; in experiment [4] it was 79.2%. Further, the IC50 was above 10 µM in experiment [7], 7.4 µM in experiment [5], 2.3 µM in experiment [6] and above 10 µM in experiment [8].
In the case of `Oc1ccc(-c2cccc3c2oc2ccccc23)c(O)c1`, the Activity in experiment [1] came to 84.1%; in experiment [2], 182%; in experiment [3], 30.7%; in experiment [4] it was 93.3%. Further, the IC50 in experiment [5] was 6.3 µM; in experiment [6], above 10 µM.
For the compound `COC1=CC(=O)C(O)=C(Cc2ccc3ccccc3c2)C1=O`, the Activity in experiment [1] came to 56.1%; in experiment [2], 89.5%; in experiment [3] it was 92.3%; in experiment [4] it was 76.4%. In addition, the IC50 in experiment [5] and in experiment [6] was above 10 µM each time.
On to `CCCCCCc1ccc(O)cc1O` [HEXYLRESORCINOL], for which the Activity in experiment [1] stood at 18.6%; in experiment [2] it was 110%; in experiment [3], 25.6%; in experiment [4], 69.3%. In addition, the IC50 in experiment [7] was above 10 µM; in experiment [5] it was 4.6 µM; in experiment [6] it was 2.8 µM; in experiment [8], above 10 µM.
As to `O=C1C=C(O)C(=O)C(CC2CCC3CCCCC3C2)=C1O` (stereo not drawn), the Activity in experiment [1] is 5.4%; in experiment [2] it was 87.9%; in experiment [3], 51%; in experiment [4], 60.9%. In addition, the concentration for half-maximal inhibition (IC50) in experiment [7] was above 10 µM; in experiment [5], 11 µM; in experiment [6], 0.58 µM; in experiment [8], above 10 µM.
For `O=C1C=C(O)C(=O)C(CC2CCCCC2)=C1O`, the Activity in experiment [1] amounted to 90.4%; in experiment [2], 87.3%; in experiment [3], 95.2%; in experiment [4], 85.2%. Besides, the IC50 in experiment [5] and in experiment [6] was above 10 µM each time.
With `O=C(Cc1ccc2ccccc2c1)c1ccc(O)cc1O`, the Activity was found to be 42.4% in experiment [1], 108% in experiment [2], 57.4% in experiment [3] and 96% in experiment [4]. Also, the IC50 was above 10 µM in experiment [7], above 10 µM in experiment [5], 6.8 µM in experiment [6] and above 10 µM in experiment [8].
As for `O=C1C=C(c2cccc3c2oc2ccccc23)C(=O)C=C1O`, the Activity in experiment [1] amounted to 74.1%; in experiment [2], 79.8%; in experiment [3], 30.8%; in experiment [4], 46.2%. Besides, the IC50 was 0.8 µM in experiment [5] and above 10 µM in experiment [6].

These data come from ChEMBL document CHEMBL3108770, “Discovery and biological evaluation of novel 1,4-benzoquinone and related resorcinol derivatives that inhibit 5-lipoxygenase” (Eur J Med Chem, 2013).
